≈ marks a conversion by molar mass, not a printed value. Calls of active or inactive are those of the source. No cut-off for these calls is given here.
Key:
Proteus mirabilis [1] = assay: In vitro minimum inhibitory concentration against Proteus mirabilis; assay type: functional
Outline: (§1)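 Compounds were dissolved in water, or in water with the minimum DMSO needed to keep them in solution, and tested by an established dilution method. A ">" prefix means the DMSO solvent blank was inhibitory at that level.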

Staphylococcus aureus [2] = assay: Minimum inhibitory dilution of medicated rat urine tested in vitro for antibacterial activity against Staphylococcus aureus; Equal to 1:4; assay type: functional
Staphylococcus aureus [3] = assay: In vitro minimum inhibitory concentration against Staphylococcus aureus; assay type: functional; outline: as §1
Proteus mirabilis [4] = assay: Minimum inhibitory dilution of medicated rat urine tested in vitro for antibacterial activity against Proteus mirabilis; Less than 1:2; assay type: functional
Staphylococcus aureus [5] = assay: Minimum inhibitory dilution of medicated rat urine tested in vitro for antibacterial activity against Staphylococcus aureus; Equal to 1:32; assay type: functional
Proteus mirabilis [6] = assay: Minimum inhibitory dilution of medicated rat urine tested in vitro for antibacterial activity against Proteus mirabilis; Equal to 1:16; assay type: functional
Staphylococcus aureus [7] = assay: Minimum inhibitory dilution of medicated rat urine tested in vitro for antibacterial activity against Staphylococcus aureus; Equal to 1:16; assay type: functional
Proteus mirabilis [8] = assay: Minimum inhibitory dilution of medicated rat urine tested in vitro for antibacterial activity against Proteus mirabilis; Equal to 1:8; assay type: functional
Staphylococcus aureus [9] = assay: Minimum inhibitory dilution of medicated rat urine tested in vitro for antibacterial activity against Staphylococcus aureus; Less than 1:2; assay type: functional
Staphylococcus aureus [10] = assay: Minimum inhibitory dilution of medicated rat urine tested in vitro for antibacterial activity against Staphylococcus aureus; Equal to 1:128; assay type: functional
Proteus mirabilis [11] = assay: Minimum inhibitory dilution of medicated rat urine tested in vitro for antibacterial activity against Proteus mirabilis; Equal to 1:192; assay type: functional
Proteus mirabilis [12] = assay: Minimum inhibitory dilution of medicated rat urine tested in vitro for antibacterial activity against Proteus mirabilis; Equal to 1:4; assay type: functional
Staphylococcus aureus [13] = assay: Minimum inhibitory dilution of medicated rat urine tested in vitro for antibacterial activity against Staphylococcus aureus; Equal to 1:2; assay type: functional
Staphylococcus aureus [14] = assay: Minimum inhibitory dilution of medicated rat urine tested in vitro for antibacterial activity against Staphylococcus aureus; Equal to 1:8; assay type: functional
Mus musculus [15] = assay: Antitubercular activity (100 mg/kg) in the 31-day murine model; assay type: functional
Outline: (§2)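 Female Swiss mice (14–16 g), 10 per treated group and 20 infected controls, were infected i.v. with 0.1 mL of a 2 mg/mL M. tuberculosis H37Rv suspension. Oral dosing was in 0.5 mL 1.0% gum tragacanth, starting day 3 post-infection, twice daily, 5 days/week for 4 weeks. Percent survival was recorded at day 31; active meant survival consistently >80%.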

Mus musculus [16] = assay: Antitubercular activity (25 mg/kg) in the 31-day murine model; assay type: functional; outline: as §2
Mus musculus [17] = assay: Antitubercular activity (50 mg/kg) in the 31-day murine model; assay type: functional; outline: as §2
Mus musculus [18] = assay: Antitubercular activity (12.5 mg/kg) in the 31-day murine model; assay type: functional; outline: as §2
Mus musculus [19] = assay: Antitubercular activity (3.1 mg/kg) in the 31-day murine mice model; NA=Not active; assay type: functional, organism-based; outline: as §2
Mus musculus [20] = assay: Antitubercular activity (6.25 mg/kg) in the 31-day murine mice model; NA=Not active; assay type: functional, organism-based; outline: as §2
Mus musculus [21] = assay: Antitubercular activity (100 mg/kg) in the 31-day murine mice model; NA=Not active; assay type: functional, organism-based; outline: as §2
Mus musculus [22] = assay: Antitubercular activity (12.5 mg/kg) in the 31-day murine mice model; NA=Not active; assay type: functional, organism-based; outline: as §2
Mus musculus [23] = assay: Antitubercular activity (50 mg/kg) in the 31-day murine mice model; NA=Not active; assay type: functional, organism-based; outline: as §2
Mus musculus [24] = assay: Antitubercular activity (25 mg/kg) in the 31-day murine mice model; NA=Not active; assay type: functional, organism-based; outline: as §2
Proteus mirabilis [25] = assay: Minimum inhibitory dilution of medicated rat urine tested in vitro for antibacterial activity against Proteus mirabilis; Equal to 1:32; assay type: functional
Mus musculus [26] = assay: Antitubercular activity (3.1 mg/kg) in the 31-day murine mice model; assay type: functional; outline: as §2
Mus musculus [27] = assay: Antitubercular activity (6.25 mg/kg) in the 31-day murine mice model; assay type: functional; outline: as §2
Mus musculus [28] = assay: Antitubercular activity (12.5 mg/kg) in the 31-day murine mice model; assay type: functional; outline: as §2
[29] = Proteus mirabilis, read-out: MIC
[30] = Staphylococcus aureus, read-out: MIC

| MIC (Proteus mirabilis [1]; [29]) | MIC (Staphylococcus aureus [3]; [30]) | SMILES | MID (Proteus mirabilis [4]) | MID (Staphylococcus aureus [9]) | further results |
| --- | --- | --- | --- | --- | --- |
| > 125 µg/mL | 31.3 µg/mL (≈ 156 µM) | CC1=CC(=Nn2cccc2)C=C(C)C1=O | <0.5 |  | MID (Staphylococcus aureus [2]): 0.25 |
| > 125 µg/mL | > 125 µg/mL | COc1ccc(Nn2cccc2)cc1 |  |  | MID (Staphylococcus aureus [5]): 0.03125; MID (Proteus mirabilis [6]): 0.0625 |
| > 62.5 µg/mL | 3.9 µg/mL (≈ 12.1 µM) | O=C(N[C@H](CO)[C@H](O)c1ccc([N+](=O)[O-])cc1)C(Cl)Cl [CHLORAMPHENICOL] |  |  | MID (Staphylococcus aureus [7]): 0.0625; MID (Proteus mirabilis [8]): 0.125 |
| > 125 µg/mL | 62.5 µg/mL (≈ 300 µM) | Oc1ccc(Nn2cccc2)c(Cl)c1 | 0.5 | <0.5 |  |
| > 125 µg/mL | 250 µg/mL (≈ 1580 µM) | c1ccc(Nn2cccc2)cc1 |  |  | MID (Staphylococcus aureus [10]): 0.00781; MID (Proteus mirabilis [11]): 0.005208 |
| 250 µg/mL (≈ 1340 µM) | 125 µg/mL (≈ 668 µM) | O=Nc1ccc(Nn2cccc2)cc1 | <0.5 | <0.5 |  |
| 125 µg/mL (≈ 668 µM) | 15.6 µg/mL (≈ 83.3 µM) | NC1=CC(=O)C=C/C1=N/n1cccc1 |  |  | MID (Proteus mirabilis [12]): 0.25; MID (Staphylococcus aureus [13]): 0.5 |
| 62.5 µg/mL (≈ 329 µM) | ≤ 7.8 µg/mL | Oc1ccc(Nn2cccc2)cc1O | <0.5 |  | MID (Staphylococcus aureus [14]): 0.125 |
| > 250 µg/mL | 31.3 µg/mL (≈ 126 µM) | c1ccc(Nc2ccc(Nn3cccc3)cc2)cc1 | <0.5 | <0.5 |  |
| 15.6 µg/mL (≈ 89.6 µM) | ≤ 7.8 µg/mL | Oc1ccccc1Nn1cccc1 | <0.5 | <0.5 |  |
| > 62.5 µg/mL | 15.6 µg/mL (≈ 65.5 µM) | O=C1CN(/N=C/c2ccc([N+](=O)[O-])o2)C(=O)N1 [NITROFURANTOIN] |  |  | MID (Staphylococcus aureus [5]): 0.03125 |
| 62.5 µg/mL (≈ 312 µM) | ≤ 7.8 µg/mL | Cc1ccc(C)n1N=C1C=CC(=O)C=C1 | <0.5 |  | MID (Staphylococcus aureus [13]): 0.5 |
| > 250 µg/mL | 125 µg/mL (≈ 586 µM) | [N-]=[N+]=NC1=CC(=O)C=C/C1=N/n1cccc1 | <0.5 | <0.5 |  |
|  |  | CC[C@@H](CO)NCCN[C@@H](CC)CO [ETHAMBUTOL] |  |  | Survival (Mus musculus [15]): 100%; Survival (Mus musculus [16]): 30%; Survival (Mus musculus [17]): 90%; Survival (Mus musculus [18]): 0% |
| 62.5 µg/mL (≈ 279 µM) | ≤ 7.8 µg/mL | Oc1ccc(Nn2cccc2)c2ccccc12 | < 0.5 |  | MID (Staphylococcus aureus [2]): 0.25 |
| 500 µg/mL (≈ 2870 µM) | 62.5 µg/mL (≈ 359 µM) | Oc1cccc(Nn2cccc2)c1 | <0.5 | <0.5 |  |
|  |  | C1=CC(=Nn2cccc2)C=CC1=Nn1cccc1 [AZAROLE] |  |  | MID (Proteus mirabilis [25]): 0.03125; Survival (Mus musculus [26]): 70%; MIC (Proteus mirabilis [1]): >125 µg/mL; MID (Staphylococcus aureus [14]): 0.125; MIC (Staphylococcus aureus [3]): >62.5 µg/mL; Survival (Mus musculus [27]): 100%; Survival (Mus musculus [28]): 80% |

| SMILES | MIC (Proteus mirabilis [1]; [29]) | MIC (Staphylococcus aureus [3]; [30]) | MID (Proteus mirabilis [4]) | MID (Staphylococcus aureus [9]) | further results |
| --- | --- | --- | --- | --- | --- |
| Cc1ccc(C(=O)Oc2ccc(Nn3cccc3)cc2)cc1 | > 250 µg/mL | > 250 µg/mL | < 0.5 |  | Survival (Mus musculus [19]): inactive; Survival (Mus musculus [20]): inactive; Survival (Mus musculus [21]): inactive; MID (Staphylococcus aureus [2]): 0.25; Survival (Mus musculus [22]): inactive; Survival (Mus musculus [23]): inactive; Survival (Mus musculus [24]): inactive |

Reference: ChEMBL document CHEMBL1121743, “Synthesis and antibacterial activity of 1-(arylamino)-1H-pyrroles and 4-(1H-pyrrol-1-ylimino)-2,5-cyclohexadienes” (1981)
